# Assay results: PubChem BioAssay AID504338 (NMMLSC, 2011)
# Values joined by “and” are separate entries in the source; they are usually repeats but may differ in a detail not shown here. Equal values may be shown once. Values without a mark were called inactive. Active and inactive are the calls of the source.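 How the source made its calls: active means GFP response vs DMSO above 150% with enough events counted; inconclusive means fewer than 70 events counted for a yeast strain; inactive means the rest.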
# Test: yeast TOR reporter LAP4-GFP retest – cell-based, third cherry pick, flow cytometry, confirmation (AID 504338);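 further: ratio to plate DMSO wells so 100% equals DMSO level rather than 0%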
# Conditions: S. cerevisiae LAP4-GFP strain, 3 h, at 10 µM, active compounds read high
# Outline: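 Material: Saccharomyces cerevisiae strain expressing LAP4-GFP fusion protein / Compound: 10 µM, one concentration / Incubation: compound exposure for 3 h at 30 °C / Detection: high-throughput flow cytometry of GFP, single-cell scatter gate / Measure: median GFP fluorescence as percent of plate DMSO-well average / Benchmarks: rapamycin 400 ng/mL high, DMSO low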
row,Compound,GFP response vs DMSO
1,O=C(Nc1cccc(Cl)c1)ON=C1c2ccccc2-c2ccccc21,107%
2,COc1cccc(NC(=O)CC(C)=O)c1,101%
3,CC1=CN2C(=N)/C(=C/c3ccco3)C(=O)N=C2S1,101%
4,CNc1nc(C)c([N+](=O)[O-])c(Nc2ccc(OC)cc2)n1,108%
5,O=C(O)c1ccccc1-c1ccccc1C(=O)Nc1ccc(-c2nc3cc(Cl)ccc3o2)cc1,104%
6,O=C(O)CCCCCNc1ncnc2ccc(Br)cc12,104%
7,Cc1ccc2nc(-c3ccc(NC(=O)c4cccnc4)cc3)oc2c1,103%
8,Cc1ccc(NC(=O)O/N=C2\CCCCC2c2ccc([N+](=O)[O-])cc2[N+](=O)[O-])cc1 (configuration not stated),103%
9,CC(=O)C(Cl)C(=O)Nc1ccccc1 (configuration not stated),124%
10,CN1CCN(C(=O)c2cc(COc3ccc(F)cc3Cl)on2)CC1c1ccccc1 (configuration not stated),103%
11,O=C(Nc1ccc(-c2nc3ccccc3o2)cc1)c1cccnc1,117%
12,COc1ccc(-c2cc(C(F)(F)F)nc(S(C)(=O)=O)n2)cc1OC,107% and 110%
13,COc1ccc(OC)c2c(=O)cc(C(=O)O)[nH]c12,104%
14,Cc1ccc(NN2C(=O)C=C(c3ccccc3)C2=O)cc1,138%
15,CCc1sc(C(=O)Nc2nc(-c3ccccn3)cs2)cc1C,189% (active)
16,Cc1ccc(C)c(Nc2ncnc(N)c2[N+](=O)[O-])c1,107%
17,CC(=O)Nc1ccc(-c2nc3ccccc3o2)cc1,108%
